Source: PubChem (Broad Institute)
PDI turbidity – blocks human protein disulfide isomerase activity. P07237. PDI insulin aggregation turbidity, A650, 90 min. inhibition, % at 10 µM. 0.052% of 350,000 active. AID 588391;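 active = mean inhibition across replicates of 30% or more, whatever share of single replicates reach that level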
Target sequence (P07237 whole entry, looked up): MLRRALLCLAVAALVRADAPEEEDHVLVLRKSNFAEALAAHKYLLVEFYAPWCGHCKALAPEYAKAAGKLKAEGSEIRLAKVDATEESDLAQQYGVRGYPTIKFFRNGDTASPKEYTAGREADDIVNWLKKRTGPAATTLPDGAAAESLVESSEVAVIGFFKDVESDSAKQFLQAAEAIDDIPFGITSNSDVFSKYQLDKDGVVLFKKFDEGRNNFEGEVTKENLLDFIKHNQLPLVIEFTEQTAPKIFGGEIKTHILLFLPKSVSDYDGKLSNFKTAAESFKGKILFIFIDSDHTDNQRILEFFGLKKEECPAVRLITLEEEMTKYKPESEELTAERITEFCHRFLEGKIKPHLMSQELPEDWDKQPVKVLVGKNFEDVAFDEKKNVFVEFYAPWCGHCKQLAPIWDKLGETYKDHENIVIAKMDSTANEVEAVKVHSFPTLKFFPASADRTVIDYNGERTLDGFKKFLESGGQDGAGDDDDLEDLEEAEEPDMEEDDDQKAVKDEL
Cneo AK release – Cryptococcus neoformans lysis via adenylate kinase release | C. neoformans lysis, adenylate kinase release luminescence, 4 h; normalised: neutral wells 0, clomiphene wells 100 | AID 651654 | 0.2% of 360,000 active | lysis activity, % at 15 µM;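 active = mean lysis activity across replicates of at least 80%, whatever share of replicates individually reach that level; inactive = mean lysis activity below 80%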
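Assay system: C. neoformans cells. Amount: yeast cell density of 5 × 10^6 cells/mL. Technique: AK luminescence. Buffer or medium: YPD. Times: static 4 h at 37 °C with compound, 1 h detection. Dosing: single-point compound dose. Read-out: lysis from increased AK signal.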
DENV2 CPE rescue – protects cells from dengue virus 2 cytopathic effect; CPE inhibition, % at 9.99 µM; AID 651640; 1.7% of 350,000 active; DENV2-infected cells, cytopathic effect rescue, plate reader; in the data active = CPE inhibition above about 20%, passing the limit was not always enough; tested in BHK-21 cells;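 note: 0% = median of neutral control wells and 100% = median of positive control wells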
CFTR F508del cor – CFTR F508del correction in bronchial cells; CFBE cells, YFP halide quenching; stimulated with forskolin plus potentiator P3; % fluorescence drop versus neutral controls; activity (quench increase), % at 7.58 µM; 0.36% of 350,000 active; AID 720511;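 active = mean added fluorescence quench of at least 8% versus neutral control, with both replicates also reaching 8%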;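 note: cells transiently co-express mutant CFTR-F508del with the halide-sensitive YFP; corrector assay measuring rescue of mutant channel to the surface after 24 h compound exposure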
ERp5 inh – inhibitors of human ERp5; AID 651711; 0.05% of 350,000 active; inhibition, % at 9.99 µM; ERp5 insulin aggregation, absorbance 650 nm, 90 min;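 active = mean replicate inhibition above about 25%, with every replicate also reaching it, limit read from the data, passing the limit was not always enough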
Statin myotox sup – suppressors of simvastatin-induced myotoxicity in C2C12 myotubes; ATP luminescence, 48 h; scaled: DMSO 0, geranylgeraniol control 100; rescue of ATP level, % at 7.49 µM; 0.78% of 330,000 active;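 active = mean ATP rescue above about 67%, or every replicate alone reaching that limit, limit read from the data, passing the limit was not always enough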;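 note: myotubes were challenged with 10 µM simvastatin during compound exposure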
Numbers without * were called inactive; ? = inconclusive; · = no result shown; ! = repeats disagree. Compounds with a hit are over-represented: about 2.3% of the library has one in this group of screens.

SMILES	PDI turbidity	Cneo AK release	DENV2 CPE rescue	CFTR F508del cor	ERp5 inh	Statin myotox sup
CCOC(=O)N1CCN(C(=O)CN(Cc2ccccc2)S(=O)(=O)c2ccc(OC)c(Cl)c2)CC1	-4	2	·	·	·	123*
C[C@H](CO)N1C[C@H](C)[C@H](CN(C)Cc2cccc(C(=O)O)c2)Oc2cc(C3=CCCC3)ccc2S1(=O)=O	·	-2	44*	1	3	9
CCn1c(SCC(=O)NCc2cccs2)nnc1-c1ccncc1	10	2	1	-2	-4	10
COc1ccccc1CNC(=O)C[C@H]1CC[C@@H]2[C@H](COC[C@H](O)CN2C(=O)Nc2ccccc2)O1	·	0	7	2	-1	-4
CN(C)S(=O)(=O)c1ccc(Cl)c(NC(=O)CSc2nc3c(cc2C#N)C(=O)CC(C)(C)C3)c1	-4	4	31*	·	10	·
Nc1nc(SCC(=O)Nc2ccc(Cl)cc2)[nH]c(=O)c1-c1ccccc1	2	1	-1	1	3	122*
O=C(C[C@H]1C[C@@H]2c3cc(NC(=O)c4ccc5c(c4)OCO5)ccc3O[C@@H]2[C@H](CO)O1)NC1CCCC1	·	1	-7	1	-1	-2
C[C@@H]1CN([C@@H](C)CO)C(=O)c2cc(NC(=O)Nc3ccc(C(F)(F)F)cc3)ccc2O[C@@H]1CN(C)Cc1ccc(C(=O)Nc2ccccc2N)cc1	·	-2	-1	-1	4	72*
CSc1nsc(SCC(=O)N2CCCc3ccccc32)n1	-5	-3	·	·	·	92*
COc1ccc(CN(C)C[C@@H]2OCCCC[C@@H](C)Oc3ccc(NS(=O)(=O)c4ccc(Cl)cc4)cc3C(=O)N([C@H](C)CO)C[C@@H]2C)cc1	·	0	3	3	-3	·
C[C@H]1CN([C@@H](C)CO)C(=O)c2cccc(NC(=O)CCCCCC(=O)Nc3ccccc3N)c2O[C@H]1CN(C)S(=O)(=O)c1ccc(F)cc1	·	·	-10	-1	7	·
O=C1NNC(=O)C1c1ccccc1	-16	-2	3	-3	4	23
CCCNC(=O)Nc1ccc2c(c1)OC[C@H](C)N(C(=O)CC)C[C@H](C)[C@@H](OC)CN(C)C2=O	·	·	31*	3	·	·
C[C@H](CO)N1C[C@H](C)[C@H](CN(C)S(=O)(=O)c2cccs2)Oc2ccc(N(C)C)cc2CC1=O	·	55	-1	0	-2	-51
CC(=O)N(C)c1ccc(NC(=O)Cc2cccc3ccccc23)cc1	7	-2	-2	0	0	123*
Cc1ccc(S(=O)(=O)Nc2ccc3c(c2)C(=O)N([C@H](C)CO)C[C@H](C)[C@H](CN(C)Cc2ccc(C(=O)Nc4ccccc4N)cc2)O3)cc1	·	-1	5	1	1	82*
COc1ccc(C(=O)NCCc2cc3ccc(C)c(C)c3[nH]c2=O)cc1OC	-1	·	1	1	2	·
O=C(NCC[C@H]1CC[C@H](NS(=O)(=O)c2ccc(Oc3ccccc3)cc2)[C@@H](CO)O1)C1CC1	·	-3	85*	3	2	20
C[C@@H]1CN([C@@H](C)CO)C(=O)Cc2cc(NS(=O)(=O)c3ccc(F)cc3)ccc2O[C@@H]1CN(C)C(=O)Nc1ccc(F)cc1	·	-3	-10	1	6	6
CO[C@@H]1CN(C)C(=O)c2cc(NC(=O)Nc3c(C)noc3C)ccc2OC[C@H](C)N(C)C[C@H]1C	·	4	6	-3	-1	0
CN(C)CC(=O)Nc1ccc2c(c1)[C@H]1C[C@H](CC(=O)NC3CCCCC3)O[C@@H](CO)[C@H]1O2	·	52	86*	-3	-3	-2
O=C(Nc1ccccc1)N1CC(=O)N2[C@H](CO)[C@H](c3ccc(C#Cc4cccnc4)cc3)[C@H]2C1	·	·	16	0	7	·
COc1ccc2c3c(n(C)c2c1)[C@@H](CO)N(Cc1nccs1)CC31CCN(C)CC1	·	·	-3	-1	-1	·
COc1cccc(C#Cc2ccc3c(c2)[C@@H]2[C@@H](CCN2S(=O)(=O)c2ccccc2)[C@@H](CO)N3)c1	·	·	45*	0	-1	·
COc1ccc(NC(=O)Nc2cccc3c2O[C@@H](CN(C)S(C)(=O)=O)[C@@H](C)CN([C@H](C)CO)C3=O)cc1	·	-5	-7	-2	12	·
SMILES	PDI turbidity	Cneo AK release	DENV2 CPE rescue	CFTR F508del cor	ERp5 inh	Statin myotox sup
C[C@@H]1CCCCO[C@@H](CN(C)C(=O)C2CCCCC2)[C@H](C)CN([C@@H](C)CO)C(=O)c2cc(NC(=O)c3ccncc3)ccc2O1	·	0	-11	3	0	95*
CCN1[C@H](C(=O)Nc2ccccc2)[C@@H](CO)[C@@H]2Cn3c(ccc(-c4ccccc4)c3=O)[C@@H]21	·	1	-4	1	2	20
Cc1ccc(C)c(NC(=O)CN2C(=O)C3CC=CCC3C2=O)c1 (stereo not drawn)	-6	1	45*	1	-1	8
CCOc1cc(OCC)c(C(C)=O)cc1OCC	·	6	-4	8.4*	-1	-1
COc1ccc(S(=O)(=O)N2CC[C@@H]3[C@H]2c2cc(-c4ccccc4F)ccc2N(C)[C@H]3CO)cc1	·	2	26*	1	·	-9
COc1ccc(CC(=O)NCCS(=O)(=O)N2CCN(c3ccccc3OC)CC2)cc1	-8	0	-4	2	-14	-4
COCCNC(=O)C1(C)CCCN(C(=O)c2ccc(C(F)(F)F)cc2)C1 (stereo not drawn)	11	10	50*	0	-2	-3
Nc1nonc1-n1nnc(C(=O)N/N=C/c2cccc(Cl)c2)c1-c1cccs1	-8	1	-4	0	-1	72*
CCCCn1c(N)c(N(CCC(C)C)C(=O)c2cc(-c3ccco3)nc3ccccc23)c(=O)[nH]c1=O	-7	2	5	0	1	7
COC(=O)C[C@@H]1C[C@H]2c3cc(NC(=O)C4CCC4)ccc3O[C@H]2[C@H](CO)O1	·	-19	7	-1	7	-3
O=C(C[C@H]1CC[C@@H]2[C@H](COC[C@@H](O)CN2Cc2cc(F)ccc2F)O1)N1CCc2ccccc2C1	·	-1	0	-1	-4	12
O=C(OCc1c(F)cccc1Cl)c1cc([N+](=O)[O-])ccc1N1CCOCC1	-2	5	68*	4	11	5
C[C@H](CO)N1C[C@H](C)[C@H](CN(C)CC2CC2)Oc2cc(-c3ccc(C#N)cc3)ccc2S1(=O)=O	·	-4	4	1	?	-27
COc1ccc(-c2cnc3c(NC=O)cc(-c4ccccc4)cn23)cc1OC	-13	0	-4	13*	0	-7
C=CCn1c(=N)c(C(=O)NCCCOC)cc2c(=O)n3cccc(C)c3nc21	-2	0	·	·	·	-2
CC(OC(=O)CCCC(=O)Nc1ccc(F)cc1)C(=O)c1ccccc1 (stereo not drawn)	8	1	9	9.4*	-1	-39
